Source: PubChem BioAssay
GalR3 antag: GalR3 antagonists in HEK293 cells, primary screen, cell-based, fluorescence readout. Galanin receptor type 3 (Homo sapiens), O60755. actives 0.44% (n = 360,000). HEK293 GalR3-CNG cAMP membrane potential fluorescence; galR3 body fused to GalR1 C-terminus. inhibition, % at 3 µM. AID 651719, 2012;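 active = inhibition above the screen-wide average plus 3 SD, cut at about 13% in these data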;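 note: forskolin and galanin both at EC90 stimulate the cells; cAMP rise reported by CNG channel membrane potential dye signal; 0% = forskolin plus galanin with DMSO and 100% = forskolin alone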
Target sequence (O60755 1-299 limits assumed): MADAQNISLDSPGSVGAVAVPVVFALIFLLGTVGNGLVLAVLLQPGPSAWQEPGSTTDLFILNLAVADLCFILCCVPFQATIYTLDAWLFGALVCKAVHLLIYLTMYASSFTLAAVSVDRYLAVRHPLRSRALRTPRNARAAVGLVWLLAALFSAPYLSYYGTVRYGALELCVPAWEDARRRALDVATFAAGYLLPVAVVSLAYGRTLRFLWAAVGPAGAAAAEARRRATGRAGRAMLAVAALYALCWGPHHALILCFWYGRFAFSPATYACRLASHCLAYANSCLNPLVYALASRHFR
TAAR1 ag: human TAAR1 agonists, primary screen, Fluo-8 calcium fluorescence, CHO RD-HGA16 cells; AID 624467, 2012; activation, % at 3 µM; actives 0.99% (n = 360,000); vehicle wells 0%, saturating PEA agonist 100%; Trace amine-associated receptor 1 (Homo sapiens), Q96RJ0;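 active = activation above the mean activation of all test compounds in the run plus 3 SD, cut at about 38% in these data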
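Test system: RD-HGA16 (CHO) cells co-expressing Gα16 and hTAAR1 / Benchmarks: DMSO vehicle as 0%, PEA at EC100 as 100% / Repeats: no replicates (n 1) / Measure: % activation from peak over basal fluorescence ratio, DMSO-to-PEA scaled / Timing: 17-24 h plating, Fluo-8 75 min 37 °C, 30 min RT / Technique: kinetic Fluo-8 calcium fluorescence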
OX1R antag-1: OX1R (HCRTR1) antagonists, primary screen, fluorescence, CHO/OX1R cells, Fluo-8 calcium, orexin A; Orexin/Hypocretin receptor type 1 (Homo sapiens), O43613; Fluo-8 calcium fluorescence; inhibition, % at 5 µM; actives 0.43% (n = 330,000);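 active = inhibition above its plate's threshold, mean inhibition of all tested compounds on the plate plus 3 SD, cut at about 37% in these data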;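 note: 0% = orexin A challenge wells and 100% = SB-334867-A antagonist wells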
CHO parental Ca: ATP-evoked calcium signal inhibitors, parental CHO, primary screen, counter-screen for OX1R antagonist project, cell-based, fluorescence, Fluo-8 calcium dye | parental CHO-K1, ATP-induced calcium, Fluo-8 fluorescence | inhibition, % at 5.6 µM | actives 0.63% (n = 330,000) | AID 463079, 2010;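 active = inhibition above that plate's mean sample inhibition plus 3 SD, cut at about 26% in these data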;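 note: 0% = ATP-challenged DMSO wells and 100% = DMSO wells without ATP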
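Assay system: untransfected parental CHO cell line. Also added: ATP agonist challenge. Dosing: one dose, 5.6 µM nominal. Measured by: Fluo-8 fluorescence. Read-out: % inhibition. Benchmarks: ATP wells versus no-ATP DMSO wells. Repeats: no replicates.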
TAAR1 antagonist: human TAAR1 antagonists, primary screen, Fluo-8 calcium fluorescence, CHO RD-HGA16 cells; Trace amine-associated receptor 1 (Homo sapiens), Q96RJ0; antagonist; inhibition, % at 3 µM; actives 1.5% (n = 360,000);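 active = inhibition above a per-plate cutoff, the mean inhibition of test compounds on that plate plus 3 SD, cut at about 49% in these data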;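 note: 0% = DMSO plus EC80 beta-PEA response and 100% = DMSO alone without agonist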
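test system = CHO RD-HGA16 cells bearing hTAAR1 | replication = singlicate | controls = DMSO-only wells and EC80 β-PEA-stimulated wells | reagent = EC80 β-phenethylamine stimulus | read-out basis = percent inhibition of PEA-evoked calcium signal, max/basal emission ratio | schedule = seeding 17-24 h prior, 75-min 37 °C, 30-min RT dye loading | signal = kinetic Fluo-8 calcium fluorescence measurement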
OX1R antag-2: antagonists of human orexin 1 receptor (OX1R); inhibition, % at 6.6 µM; OX1R-expressing cells, FRET antagonist read-out; Orexin/Hypocretin receptor type 1 (Homo sapiens), O43613; actives 1.8% (n = 330,000); in the data active = inhibition mostly above about 38%, no sharp cut-off; inactive = mostly below about 40%;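 note: 0% = agonist challenge alone and 100% = reference antagonist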
TAAR1 ag confirm: human TAAR1 agonists, retest of hits, confirmation, Fluo-8 calcium fluorescence, CHO RD-HGA16 cells; shares compounds with TAAR1 ag; scaled: DMSO 0%, maximal phenethylamine 100%; activation, % at 3 µM; actives 82% (n = 2,400);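 active = activation above a cutoff set at the run's mean compound activation plus 3 SD, cut at about 39% in these data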
Ga16 nonsel ag: nonselective calcium mobilization agonists, CHO-Ga16 cells, counter-screen for hTAAR1 agonist project, cell-based, fluorescence, CHO-Ga16 parental line; shares compounds with TAAR1 ag; Fluo-8 calcium fluorescence; normalized to maximal ATP response, DMSO zero; activation, % at 3 µM; actives 50% (n = 2,400);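 active = activation above the run cutoff, the mean activation over all tested wells plus 3 SD, cut at about 12% in these data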;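 note: 0% = DMSO wells and 100% = maximal ATP response on the peak over basal ratio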
TAAR1 desens: TAAR1 desensitization by agonist hits, confirmation, counter-screen for TAAR1 agonist project, cell-based, fluorescence, tachyphylaxis | shares compounds with TAAR1 ag | CHO RD-HGA16 hTAAR1, Fluo-8 calcium, beta-PEA response inhibition | inhibition, % at 3 µM | actives 46% (n = 2,400);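 active = inhibition above the run cutoff, the mean inhibition of all test compounds plus 3 SD, cut at about 49% in these data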;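 note: beta-PEA stimulus applied at its EC80; loss of beta-PEA calcium signal after compound pretreatment read as receptor desensitization; 0% = DMSO with beta-PEA at EC80 and 100% = DMSO alone without agonist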
Ga16 nonsel ant: inhibition of ATP-evoked calcium response in CHO-Ga16 cells, counter-screen for TAAR1 agonist project, cell-based, fluorescence | shares compounds with TAAR1 ag | CHO-Ga16 ATP-induced calcium, Fluo-8 fluorescence | inhibition, % at 3 µM | actives 39% (n = 2,400);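 active = inhibition above the plate's mean compound inhibition plus 3 SD, computed per plate, cut at about 22% in these data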;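 note: 0% = EC80 ATP with DMSO and 100% = DMSO wells without ATP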
* = called active by the depositor; x = no result shown. Sampled rows, rich in hits. Any-hit rate of the full collection: about 4.2%.

SMILES	GalR3 antag	TAAR1 ag	OX1R antag-1	CHO parental Ca	TAAR1 antagonist	OX1R antag-2	TAAR1 ag confirm	Ga16 nonsel ag	TAAR1 desens	Ga16 nonsel ant
CCOc1cc(/C=N/Nc2nc(C)cc(=O)[nH]2)ccc1O	-4	8	-30	-7	1	7	x	x	x	x
Cc1ccc(C)c(NC(=O)Cc2nc(CCl)cs2)c1	-12	-2	-11	-4	2	4	x	x	x	x
CN1CCC(OC(=O)c2cccc(Br)c2)CC1	-7	1	-6	-10	-13	-6	x	x	x	x
Cc1cccc2cc(C#N)c(N3CCN(C)CC3)nc12	-5	67*	-21	-12	1	18	76*	1	45	6
Cc1nnc(SCC(=O)NCCC2=CCCCC2)[nH]c1=O	-3	74*	-10	-12	69*	-2	95*	10	88*	14
CCOC(=O)c1ccc(NC(=S)N2CCSC2c2ccc(OC)cc2)cc1 (stereo not drawn)	-4	93*	-17	-5	72*	7	83*	37*	67*	44*
Cc1nc([N+](=O)[O-])c(Br)n1Cc1ccc(Cl)c(Cl)c1	-1	51*	x	x	37	x	9	5	18	13
CN(CC(=O)Nc1ccccc1C(F)(F)F)Cc1c(O)ccc2ccccc12	-10	66*	-23	-7	-6	9	30	5	4	11
N#CC1(NC(=O)COC(=O)CN2C(=O)c3ccccc3C2=O)CCCCC1	-3	3	-12	4	-20	23	x	x	x	x
COC(=O)c1cc(NC(=O)COC(=O)CCc2nc3ccccc3c(=O)[nH]2)cc(C(=O)OC)c1	-2	2	0	-6	8	10	x	x	x	x
Cc1nn(Cc2ccc(Cl)cc2)c(C)c1NC(=O)c1cc(-c2ccco2)on1	-4	65*	1	0	85*	16	32	16*	56*	43*
CCOc1ccc(-c2cccc(NS(=O)(=O)c3cccc([N+](=O)[O-])c3)c2)nn1	-4	0	x	x	-6	x	x	x	x	x
OC(COC(c1ccc(F)cc1)c1ccc(F)cc1)CN1CCCC(C(F)(F)F)C1 (stereo not drawn)	-10	70*	-30	3	38	14	79*	3	58*	14
CCC1Nc2ccccc2-c2nnc(SC)nc2O1 (stereo not drawn)	-3	1	-4	-13	8	55	x	x	x	x
O=C(CN1CCN(Cc2ccc(F)cc2Cl)CC1)NCc1ccccc1	-4	-1	-18	-14	-1	15	x	x	x	x
